Source: ChEMBL document CHEMBL1122951, “Synthesis of new polyoxin derivatives and their activity against chitin synthase from Candida albicans” (J Med Chem, 1985)

Legend:
[1] = molecular target: Chitin synthase 1 (Candida albicans) (UniProt P23316); assay: Inhibitory activity against chitin synthase from Candida albicans at a concentration 100 uM
Procedure, shortened: (§1)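 Membrane preparation from C. albicans grown in liquid shake culture in Sabouraud broth, pH 6.5, washed in 0.2 M Tris-HCl pH 7.5 and broken with glass beads. Chitin synthase trypsin-activated just before assay. Substrate UDP-GlcNAc 0.5 mM. Percent inhibition at the stated inhibitor concentration, mean of triplicate assays.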

[2] = molecular target: Chitin synthase 1 (Candida albicans) (UniProt P23316); assay: Inhibitory activity against chitin synthase from Candida albicans at a concentration 25 uM; procedure, shortened: as §1
[3] = molecular target: Chitin synthase 1 (Candida albicans) (UniProt P23316); assay: Inhibitory activity against chitin synthase from Candida albicans at a concentration 5 uM; procedure, shortened: as §1

Chitin synthase 1 (Candida albicans), sequence (P23316 whole entry, looked up): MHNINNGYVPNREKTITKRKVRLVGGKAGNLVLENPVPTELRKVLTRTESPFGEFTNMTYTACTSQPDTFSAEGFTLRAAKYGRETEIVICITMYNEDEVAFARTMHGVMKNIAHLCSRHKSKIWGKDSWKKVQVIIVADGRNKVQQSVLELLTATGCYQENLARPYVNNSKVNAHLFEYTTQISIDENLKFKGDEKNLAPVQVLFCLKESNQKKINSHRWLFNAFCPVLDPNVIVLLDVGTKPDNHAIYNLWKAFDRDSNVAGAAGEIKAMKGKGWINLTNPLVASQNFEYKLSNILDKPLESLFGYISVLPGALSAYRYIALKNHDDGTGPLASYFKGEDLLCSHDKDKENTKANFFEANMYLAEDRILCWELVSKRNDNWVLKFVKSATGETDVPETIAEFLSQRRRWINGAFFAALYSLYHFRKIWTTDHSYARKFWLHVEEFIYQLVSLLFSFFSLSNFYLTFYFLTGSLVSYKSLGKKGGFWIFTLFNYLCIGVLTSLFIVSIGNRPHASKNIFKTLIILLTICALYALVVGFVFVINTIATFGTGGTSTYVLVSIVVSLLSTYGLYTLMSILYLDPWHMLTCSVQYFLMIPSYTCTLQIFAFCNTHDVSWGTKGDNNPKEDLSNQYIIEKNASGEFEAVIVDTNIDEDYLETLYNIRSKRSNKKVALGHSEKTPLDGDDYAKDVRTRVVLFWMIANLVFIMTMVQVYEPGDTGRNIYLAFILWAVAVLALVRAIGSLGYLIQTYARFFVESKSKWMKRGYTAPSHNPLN

Compound `NC(=O)NCCC[C@@H](N)C(=O)N[C@H](C(=O)O)[C@H]1O[C@@H](n2ccc(=O)[nH]c2=O)[C@H](O)[C@@H]1O` has an inhibition [1] of 0%, an inhibition [2] of 0% and an inhibition [3] of 0%.
`C[C@@H](N)CNC(C(=O)O)C1OC(n2ccc(=O)[nH]c2=O)C(O)C1O` (some centres undefined) was tested, and the inhibition [1] was 2%, the inhibition [2] was 0% and the inhibition [3] was 0%.
Compound `NC(=O)NCCC[C@@H](N)C(=O)N[C@@H](C(=O)O)[C@H]1O[C@@H](n2ccc(=O)[nH]c2=O)[C@H](O)[C@@H]1O` has an inhibition [1] of 80%, an inhibition [2] of 37% and an inhibition [3] of 0%.
With `C[C@@H](N)C(=O)N[C@@H](C(=O)O)[C@H]1O[C@@H](n2ccc(=O)[nH]c2=O)[C@H](O)[C@@H]1O` the inhibition [1] was 0%, the inhibition [2] was 0% and the inhibition [3] was 0%.
Compound `C[C@H](N)C(=O)N[C@@H](C(=O)O)[C@H]1O[C@@H](n2ccc(=O)[nH]c2=O)[C@H](O)[C@@H]1O` has an inhibition [1] of 45%, an inhibition [2] of 20% and an inhibition [3] of 0%.
`N[C@@H](C(=O)N[C@@H](C(=O)O)[C@H]1O[C@@H](n2ccc(=O)[nH]c2=O)[C@H](O)[C@@H]1O)[C@H](O)Cc1ccc(O)cc1` was tested, and the inhibition [1] was 100%, the inhibition [2] was 96% and the inhibition [3] was 79%.
`C[C@@H](O)[C@H](N)C(=O)N[C@@H](C(=O)O)[C@H]1O[C@@H](n2ccc(=O)[nH]c2=O)[C@H](O)[C@@H]1O` gave an inhibition [1] of 53%, an inhibition [2] of 26% and an inhibition [3] of 8%.
`C[C@H](N)C(=O)N(C)[C@@H](C(=O)O)[C@H]1O[C@@H](n2ccc(=O)[nH]c2=O)[C@H](O)[C@@H]1O` gave an inhibition [1] of 0%, an inhibition [2] of 0% and an inhibition [3] of 0%.
